NPY-Y1 PAM-ag – potentiates or activates human NPY-Y1 receptor; P25929; NPY-Y1 expressing cells, potentiator/agonist activation; activation, % at 3.6 µM; 220,000 tested, 0.37% active; AID 1304; in the data active = activation above about 33%, passing the limit was not always enough;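 also: cells stimulated with NPY at EC10 then isoproterenol at EC100; 0% = low agonist plus stimulus and 100% = saturating agonist plus stimulus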
NPY-Y2 antag – NPY-Y2 (human) receptor antagonism; NPY-Y2 expressing cells, antagonist mode; inhibition, % at 2.7 µM; 140,000 tested, 0.99% active; in the data active = inhibition above about 17%;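 also: 0% = vehicle with agonist challenge and 100% = reference antagonist with challenge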
NPY Y1 blocker – blocks the human neuropeptide Y Y1 receptor. P25929. HEK293-CNG Y1 cells, membrane potential fluorescence; NPY at EC95, then isoproterenol. inhibition, % at 3.6 µM. 200,000 tested, 1% active;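 active = inhibition above the campaign mean inhibition of all tested compounds plus 3 SD, cut at about 20% in these data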;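 also: 0% = DMSO wells given NPY plus isoproterenol and 100% = isoproterenol alone without NPY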
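Benchmarks – high control isoproterenol alone, low control NPY with isoproterenol · Material – HEK293 Y1/CNG channel cell line · Times – dye 3 h, compound 60 min room temperature, stimulation 45 min · Probe or stimulus – NPY (25 nM), isoproterenol (1 µM), Ro 20-1724 (25 µM) · Evaluation – % inhibition of NPY effect · Signal – fluorescence, membrane potential probe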
NPY2 pot ag – potentiates or activates human NPY-Y2 receptor. cells expressing NPY-Y2, potentiator/agonist read-out. 220,000 tested, 0.45% active. P49146. activation, % at 3.6 µM; in the data active = activation above about 27%;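 also: cells stimulated with NPY near EC25 plus isoproterenol at EC100; 0% = vehicle plus submaximal agonist and 100% = vehicle plus saturating agonist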
S1P4 agonist – activates the human S1P4 receptor; AID 1509; 220,000 tested, 0.35% active; S1P4-expressing cell line, agonist reporter assay; activation, % at 4.98 µM; O95977; in the data active = activation above about 11%;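 also: 0% = DMSO vehicle and 100% = reference agonist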
S1P4 antagonist – blocks the human S1P4 receptor | inhibition, % at 4.98 µM | O95977 | 220,000 tested, 0.26% active | S1P4-expressing cells, antagonist mode, reporter read-out | AID 1510; in the data active = inhibition above about 29%;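 also: 0% = wells stimulated with agonist and 100% = vehicle wells without agonist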
S1P4 antag cf – human S1P4 antagonism, confirmation; shares compounds with S1P4 antagonist; S1P4-expressing cell line, antagonist mode, reporter read-out; inhibition, % at 4.98 µM; 520 tested, 71% active; in the data active = inhibition above about 30%
S1P1 antagonist – counter-screen for S1P4 antagonists: antagonists of human S1P1; shares compounds with S1P4 antagonist; inhibition, % at 4.98 µM; AID 1564; 520 tested, 37% active; cell-based S1P1 antagonist counterscreen, inhibition; in the data active = inhibition above about 40%;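 also: receptor stimulated with S1P near its EC80; 0% = agonist stimulated wells and 100% = vehicle only wells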
Target sequence (P21453 whole entry, looked up): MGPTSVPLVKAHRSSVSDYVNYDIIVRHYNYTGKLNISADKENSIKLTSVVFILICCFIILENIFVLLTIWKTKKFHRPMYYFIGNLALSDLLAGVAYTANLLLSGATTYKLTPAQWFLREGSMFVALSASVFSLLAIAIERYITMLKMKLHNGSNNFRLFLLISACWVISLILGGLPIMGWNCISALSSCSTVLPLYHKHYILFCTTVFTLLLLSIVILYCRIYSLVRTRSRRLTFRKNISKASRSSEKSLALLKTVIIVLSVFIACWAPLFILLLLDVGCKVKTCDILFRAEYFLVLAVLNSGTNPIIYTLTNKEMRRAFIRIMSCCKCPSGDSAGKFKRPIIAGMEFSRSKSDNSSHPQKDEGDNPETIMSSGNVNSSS
An asterisk follows results filed as active. The list is not random: actives were taken first. Their share in the collection is about 2.4%.

Screening CCC(=O)N1CCN(c2ccc(NC(=O)c3ccc([N+](=O)[O-])o3)cc2)CC1 returned NPY-Y1 PAM-ag 6, NPY Y1 blocker -2, NPY2 pot ag -10, S1P4 agonist -3, S1P4 antagonist 78*, S1P4 antag cf 85* and S1P1 antagonist 74*.
O=S1(=O)C=C(Sc2nc3ccccc3s2)c2ccccc21 was read as NPY-Y1 PAM-ag 1, NPY-Y2 antag 2, NPY Y1 blocker -4, NPY2 pot ag -1, S1P4 agonist 1, S1P4 antagonist 55*, S1P4 antag cf 113* and S1P1 antagonist 59*.
`CCc1nnc(N/N=C/c2ccccc2F)n1N` gave NPY-Y1 PAM-ag -7, NPY Y1 blocker 8, NPY2 pot ag 8, S1P4 agonist 0, S1P4 antagonist 93*, S1P4 antag cf -15 and S1P1 antagonist -10.
O=C(Nc1nccs1)c1cc(-c2ccco2)nc2ccccc12 was read as NPY-Y1 PAM-ag 3, NPY-Y2 antag 14, NPY Y1 blocker 0, NPY2 pot ag 7, S1P4 agonist 1 and S1P4 antagonist 0.
Screening CCC1(C)OCC(Cn2c3ccccc3c3ccccc32)O1 (configuration not stated) returned NPY-Y1 PAM-ag -31, NPY-Y2 antag 9, NPY Y1 blocker -1, NPY2 pot ag 6, S1P4 agonist 1 and S1P4 antagonist 1.
Screening O=C1CN(C(=O)CCN2CCOCC2)C(c2ccccc2)c2cc(Br)ccc2N1 (configuration not stated) returned NPY-Y1 PAM-ag -1, NPY-Y2 antag 0, NPY Y1 blocker 0, NPY2 pot ag 0, S1P4 agonist 3 and S1P4 antagonist -11.
Screening O=c1c2ccccc2nc(SCc2ccccc2)n1Cc1ccco1 returned NPY-Y1 PAM-ag -7, NPY-Y2 antag 2, NPY Y1 blocker -2, NPY2 pot ag -8, S1P4 agonist 2 and S1P4 antagonist -7.
Screening CN1c2ccccc2Oc2nnc(Cl)cc21 returned NPY-Y1 PAM-ag 6, NPY Y1 blocker -3, NPY2 pot ag 7, S1P4 agonist 0 and S1P4 antagonist 2.
`CCCCCCCC(=O)NN=C1CCN(Cc2ccccc2)CC1` gave NPY-Y1 PAM-ag -49, NPY-Y2 antag 3, NPY Y1 blocker 3, NPY2 pot ag -26, S1P4 agonist -4 and S1P4 antagonist -12.
CN(CCc1ccccn1)C(=O)CCC1CCCN(C(=O)c2ccccn2)C1 (configuration not stated) was read as NPY-Y1 PAM-ag -1, NPY Y1 blocker 0, NPY2 pot ag 4, S1P4 agonist -1 and S1P4 antagonist -10.
Screening CCC(C)C(=O)N1CCc2cc(-c3csc(N)n3)ccc21 (configuration not stated) returned NPY-Y1 PAM-ag -11, NPY-Y2 antag 2, NPY Y1 blocker -1, NPY2 pot ag -3, S1P4 agonist -1, S1P4 antagonist 41*, S1P4 antag cf 5 and S1P1 antagonist 52*.
CC1CC(C)(C)Nc2ccc(N=O)cc21 (configuration not stated) was read as NPY-Y1 PAM-ag 12, NPY Y1 blocker 0, NPY2 pot ag -6, S1P4 agonist -1, S1P4 antagonist 37*, S1P4 antag cf 50* and S1P1 antagonist 16.
Screening CCC(=O)OCCNc1cc(Sc2nc3ccccc3[nH]2)c2nonc2c1[N+](=O)[O-] returned NPY-Y1 PAM-ag -21, NPY-Y2 antag 11, NPY Y1 blocker -1, NPY2 pot ag -2, S1P4 agonist 1, S1P4 antagonist 36*, S1P4 antag cf 110* and S1P1 antagonist 7.
For O=S1(=O)Nc2c(ccc3cccnc23)-c2ccccc21 the results were NPY-Y1 PAM-ag -3, NPY-Y2 antag 3, NPY Y1 blocker 3, NPY2 pot ag -2, S1P4 agonist 0, S1P4 antagonist 50*, S1P4 antag cf 95* and S1P1 antagonist 89*.
For CCCC(=O)Nc1ccc(Cl)c(NC(=O)c2ccco2)c1 the results were NPY-Y1 PAM-ag 5, NPY-Y2 antag -1, NPY Y1 blocker 3, NPY2 pot ag 7, S1P4 agonist 0 and S1P4 antagonist -7.

Compound activity: PubChem, The Scripps Research Institute Molecular Screening Center
